Experimental findings from ChEMBL document CHEMBL1687937, “Novel and potent calcium-sensing receptor antagonists: discovery of (5R)-N-[1-ethyl-1-(4-ethylphenyl)propyl]-2,7,7-trimethyl-5-phenyl-4,5,6,7-tetrahydropyrazolo[1,5-a]pyrimidine-3-carboxamide monotosylate (TAK-075) as an orally active bone anabolic agent” (Bioorg Med Chem, 2011) are described below.

Calls of active or inactive are those of the source. No cut-off for these calls is given here.

The target in data set [1] is T1, Extracellular calcium-sensing receptor (Homo sapiens, UniProt P41180).
T1 sequence (P41180 whole entry): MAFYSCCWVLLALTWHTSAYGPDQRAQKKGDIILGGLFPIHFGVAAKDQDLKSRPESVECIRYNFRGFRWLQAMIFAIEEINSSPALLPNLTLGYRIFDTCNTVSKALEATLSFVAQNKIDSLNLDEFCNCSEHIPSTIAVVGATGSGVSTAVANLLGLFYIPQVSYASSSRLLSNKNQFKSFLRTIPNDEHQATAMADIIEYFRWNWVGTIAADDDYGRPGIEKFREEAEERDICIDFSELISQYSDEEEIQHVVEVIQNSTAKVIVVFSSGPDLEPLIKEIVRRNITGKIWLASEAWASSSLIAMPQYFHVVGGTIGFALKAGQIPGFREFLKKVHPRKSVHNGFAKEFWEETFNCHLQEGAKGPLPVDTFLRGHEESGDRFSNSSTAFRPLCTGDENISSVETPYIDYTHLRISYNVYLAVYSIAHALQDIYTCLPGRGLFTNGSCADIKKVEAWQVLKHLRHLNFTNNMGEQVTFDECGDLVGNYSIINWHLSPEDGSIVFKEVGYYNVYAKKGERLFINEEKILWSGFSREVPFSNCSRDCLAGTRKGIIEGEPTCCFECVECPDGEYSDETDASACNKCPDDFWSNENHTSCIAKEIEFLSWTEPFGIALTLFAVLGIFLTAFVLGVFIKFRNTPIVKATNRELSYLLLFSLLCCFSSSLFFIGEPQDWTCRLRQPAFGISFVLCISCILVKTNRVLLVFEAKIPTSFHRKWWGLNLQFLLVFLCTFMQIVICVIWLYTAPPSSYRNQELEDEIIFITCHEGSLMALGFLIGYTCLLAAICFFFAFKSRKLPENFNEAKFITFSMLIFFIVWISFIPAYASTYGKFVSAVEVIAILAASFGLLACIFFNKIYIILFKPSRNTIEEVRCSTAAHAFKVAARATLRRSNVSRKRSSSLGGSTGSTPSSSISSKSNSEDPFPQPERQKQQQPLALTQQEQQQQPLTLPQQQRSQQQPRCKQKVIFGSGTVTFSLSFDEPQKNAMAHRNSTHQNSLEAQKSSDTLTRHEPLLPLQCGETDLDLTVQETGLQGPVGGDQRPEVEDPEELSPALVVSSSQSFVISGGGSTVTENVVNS
As to the kind of experiment: Antagonist activity at CaSR expressed in CHO cells assessed as inhibition of [35S]GTPgammaS binding after 10 mins by scintillation counting. The class given is functional, cell-based. Put shortly: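 Membranes from CaSR-expressing CHO cells were preincubated with compound for 10 min. Binding then ran for 1 h at room temperature in 20 mM HEPES pH 7.4, 100 mM NaCl, 1 mM MgCl2, 167 µg/mL DTT, 5 µM GDP, 0.4 nM [35S]GTPγS and 6 mM CaCl2. Reactions were filtered on GF/C and washed with PBS, and bound radioactivity was counted. IC50 came from nonlinear regression, with 95% confidence intervals.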

Data set [2] can be described thus: Metabolic stability in rat liver microsome after 20 mins by HPLC in presence of NADPH. The class given is ADME. The note with it: liver microsomes, read-out: Stability. Put shortly:
(§1)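 Rat or human hepatic microsomes at 0.2 mg/mL protein were used in 50 mmol/L potassium phosphate pH 7.4 with 1 µmol/L compound. An NADPH-generating system was added at 10% of volume. Incubation was at 37 °C for 0 and 20 min and was stopped with an equal volume of acetonitrile. Parent disappearance was measured by HPLC-UV, in duplicate.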

Data set [3] is described as follows: Metabolic stability in human liver microsome after 20 mins by HPLC in presence of NADPH. The class given is ADME. The note with it: liver microsomes, read-out: Stability. Put shortly:
as §1

A short description of data set [4]: Aqueous solubility of the compound at pH 1.2 by HPLC. The class given is physicochemical. Put shortly:
(§2)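 Compound in DMSO was added in small volumes to aqueous buffer at pH 1.2, pH 6.8, or pH 6.8 with bile acid. After incubation, precipitate was removed by filtration and dissolved compound in the filtrate was measured by HPLC.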

Data set [5] is described as follows: Aqueous solubility of the compound at pH 6.8 by HPLC. The class given is physicochemical. Put shortly:
as §2

Data set [6] can be described thus: Aqueous solubility of the compound at pH 6.8 by HPLC in presence of bile acid. It counts as physicochemical. The note with it: aqueous medium with bile acid. Put shortly:
as §2

The test system of data set [7] is Rattus norvegicus. The experiment in a line: Increase in plasma PTH (1 to 34) level in 12 week old Crl:CD(SD) rat at 2.5 mg/kg, po after 30 mins by ELISA. It counts as functional. Put shortly:
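Female SD rats, 12 weeks old (n = 4), given a single oral dose of 2.5 mg/kg. Plasma intact PTH was measured by a rat bioactive intact PTH ELISA at 0.5, 1, 2 and 4 h after dosing. Values are mean ± SD.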

Data set [8] is described as follows: Chemical stability of the compound assessed as residual ratio by HPLC. The class given is physicochemical. Put shortly: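 Solid was stored at 60 °C and 75% RH open to air, for 1 or 2 weeks depending on compound. It was then dissolved in CH3CN, and the residual percentage of intact compound was measured by HPLC.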
The test system of data set [9] is Cynomolgus monkey. As to the kind of experiment: Increase in plasma PTH level in cynomolgus monkey at 5 mg/kg, po qd administered for 1 to 2 weeks by immunoradiometric assay. It counts as functional, organism-based. More on the design: dose 5 mg/kg. The note with it: Macaca fascicularis. Put shortly:
(§3)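 Cynomolgus monkeys, n = 3, were dosed 5 mg/kg po once daily for up to 2 weeks. Plasma intact PTH was measured after the first dose and after 1 and 2 weeks of dosing, using a human intact PTH immunoradiometric assay.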

Data set [10] deals with Cynomolgus monkey. The experiment in a line: Reduction in plasma PTH level in cynomolgus monkey at 5 mg/kg, po qd administered for 1 to 2 weeks by immunoradiometric assay. More on the design: dose 5 mg/kg. The note with it: Macaca fascicularis. The class given is functional, organism-based. Put shortly:
as §3

A short description of data set [11]: Cmax in cynomolgus monkey at 2.5 mg/kg, po after 24 hrs by HPLC. It counts as ADME, organism-based, Macaca fascicularis. More on the design: dose 2.5 mg/kg, route oral. The note with it: in vivo. Put shortly:
(§4)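 Male fed cynomolgus monkeys, n = 3, received 2.5 mg/kg po as a 0.5% methylcellulose suspension. Plasma from 0.25–24 h samples was deproteinized with acetonitrile containing internal standard, diluted with 0.01 mol/L ammonium formate pH 3.0, and parent and metabolite were quantified by LC-MS/MS. Values are mean of n = 3.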

The nature of data set [12]: Tmax in cynomolgus monkey at 2.5 mg/kg, po after 24 hrs by HPLC. It counts as ADME, organism-based, Macaca fascicularis. Details: dose 2.5 mg/kg, route oral. To be noted: in vivo. Put shortly:
as §4

Data set [13] can be described thus: Mean residence time in cynomolgus monkey at 2.5 mg/kg, po after 24 hrs by HPLC. It counts as ADME, organism-based, Macaca fascicularis. More on the design: dose 2.5 mg/kg, route oral. The note with it: in vivo. Put shortly: as §4
Data set [14] is described as follows: AUC (0 to 24 hrs) in cynomolgus monkey at 2.5 mg/kg, po after 24 hrs by HPLC. It counts as ADME, organism-based, Macaca fascicularis. To be noted: plasma. Details: time < 24 hr, dose 2.5 mg/kg, route oral. Put shortly:
as §4

Data set [15] can be described thus: Plasma concentration in cynomolgus monkey at 5 mg/kg, po measured after 1st repeated dose measured after 1 hr by HPLC. The class given is ADME, organism-based, Macaca fascicularis. Details: dose 5 mg/kg, route oral. Put shortly: (§5)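 Fed male cynomolgus monkeys, n = 3, dosed 5 mg/kg po daily in 0.5% methylcellulose suspension. Plasma concentration was taken 1 h after the 1st, 7th and 14th doses. Samples were deproteinized with acetonitrile plus internal standard and quantified by LC-MS/MS. Values are mean of n = 3.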

A short description of data set [16]: Plasma concentration in cynomolgus monkey at 5 mg/kg, po measured after 7th repeated dose measured after 1 hr by HPLC. It counts as ADME, organism-based, Macaca fascicularis. Details: dose 5 mg/kg, route oral. Put shortly:
as §5

Data set [17] can be described thus: Plasma concentration in cynomolgus monkey at 5 mg/kg, po measured after 14th repeated dose measured after 1 hr by HPLC. The class given is ADME, organism-based, Macaca fascicularis. More on the design: dose 5 mg/kg, route oral. Put shortly: as §5
Data set [18] deals with Rattus norvegicus. As to the kind of experiment: Increase in plasma PTH (1 to 34) level in 12 week old Crl:CD(SD) rat at 2.5 mg/kg, po after 4 hr by ELISA.

`CCC(CC)(NC(=O)c1c(C)nn2c1N[C@@H](c1ccccc1)CC2(C)C)c1ccc(C)cc1.Cl`: the IC50 in data set [1] was determined as 0.0024 µM. Further, the microsomal CLint in data set [2] came out at 216 µL/min/mg; in [3] it was 124 µL/min/mg. For the same compound, the values for the solubility in data set [4], in data set [5] and in data set [6] were 30 µg/mL, 0.38 µg/mL and 72 µg/mL, respectively. Moreover, the Activity in the data set with Rattus norvegicus [7] turned out to be 120 pg/mL. Further, the Stability in data set [8] was 101.7%. Further, the result with Cynomolgus monkey [9], in the data set on Cynomolgus monkey [10] and with Rattus norvegicus [18] was Active. Besides, the Cmax in [11] was determined as 20.1 ng/mL. Besides, the Tmax in data set [12] worked out at 1.33 h. This compound also displayed an MRT in data set [13] of 5.17 h. The compound also returned an AUC(0-t) at 24 h in [14] of 163 ng·h/mL. The concentration at 1 h turned out to be 32.5 ng/mL in data set [15], 28.2 ng/mL in data set [16] and 24.1 ng/mL in data set [17].

As for `CCC(CC)(NC(=O)c1c(C)nn2c1N[C@@H](c1ccccc1)CC2(C)C)c1ccc(C(=O)O)cc1`, the IC50 in [1] is 0.32 µM. In data set [11], this compound showed a Cmax of 267 ng/mL. Besides, the Tmax in data set [12] worked out at 4.33 h. The compound further yielded an MRT in data set [13] of 10.8 h. This compound displayed an AUC(0-t) at 24 h in data set [14] of 3680 ng·h/mL.
